Experimental data taken from article PMC11865470 (Communications Biology, 2025).
“Also recorded” adds a separate entry of the source.

Key:
Type in all cases: cell-based
HV1 = biological target: T1, HV1 (Homo sapiens, UniProt Q96D96); assay: whole-cell patch-clamp, off-target channel, 10 μM compound; settings: vs 0.1% DMSO
T1 sequence (Q96D96 1-273): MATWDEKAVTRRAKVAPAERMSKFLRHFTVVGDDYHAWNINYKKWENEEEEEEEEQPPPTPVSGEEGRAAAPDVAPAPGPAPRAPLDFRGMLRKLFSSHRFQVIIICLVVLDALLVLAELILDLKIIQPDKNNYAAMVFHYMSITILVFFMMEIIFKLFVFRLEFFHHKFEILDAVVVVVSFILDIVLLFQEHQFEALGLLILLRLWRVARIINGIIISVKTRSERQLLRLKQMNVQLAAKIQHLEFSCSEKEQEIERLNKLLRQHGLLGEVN
How it was run: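 HV1 in transfected HEK293T cells, whole-cell. Pipette (mM): 120 CsCl, 100 MES, pH 5.5. Bath (mM): 150 NaCl, 5 KCl, 1 MgCl2, 2 CaCl2, 10 glucose, 100 HEPES, pH 7.2. Bath with 0.1% DMSO applied before 10 μM test compound. Inhibition ratios compared by unpaired t-test, n = 5.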

[1] = biological target: T2, mouse Otop1 (mOtop1) channels (Mus musculus, UniProt Q80VM9); assay: whole-cell patch-clamp, "on-current" analysis of acid/alkali-evoked currents
T2 sequence (Q80VM9 1-600): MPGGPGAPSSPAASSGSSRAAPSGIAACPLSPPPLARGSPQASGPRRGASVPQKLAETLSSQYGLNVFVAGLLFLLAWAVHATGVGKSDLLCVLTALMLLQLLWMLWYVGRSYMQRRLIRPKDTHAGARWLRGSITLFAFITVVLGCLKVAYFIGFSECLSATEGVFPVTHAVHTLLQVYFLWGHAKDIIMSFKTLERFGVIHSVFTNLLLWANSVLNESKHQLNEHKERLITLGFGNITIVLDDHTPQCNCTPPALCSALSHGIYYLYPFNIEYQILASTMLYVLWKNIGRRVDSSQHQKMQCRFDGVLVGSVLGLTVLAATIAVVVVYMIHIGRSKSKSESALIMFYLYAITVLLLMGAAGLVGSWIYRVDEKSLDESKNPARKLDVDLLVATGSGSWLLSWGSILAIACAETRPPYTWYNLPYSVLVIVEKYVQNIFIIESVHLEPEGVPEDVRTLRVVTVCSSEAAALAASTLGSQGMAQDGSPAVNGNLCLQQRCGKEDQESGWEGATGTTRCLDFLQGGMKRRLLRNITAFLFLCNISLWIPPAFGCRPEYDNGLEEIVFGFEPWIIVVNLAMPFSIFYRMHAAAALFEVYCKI

CaV3.1 = CaV3.1 (Homo sapiens, UniProt O43497); assay: whole-cell patch-clamp, off-target channel, 10 μM compound
Chain of CaV3.1 (O43497 whole entry): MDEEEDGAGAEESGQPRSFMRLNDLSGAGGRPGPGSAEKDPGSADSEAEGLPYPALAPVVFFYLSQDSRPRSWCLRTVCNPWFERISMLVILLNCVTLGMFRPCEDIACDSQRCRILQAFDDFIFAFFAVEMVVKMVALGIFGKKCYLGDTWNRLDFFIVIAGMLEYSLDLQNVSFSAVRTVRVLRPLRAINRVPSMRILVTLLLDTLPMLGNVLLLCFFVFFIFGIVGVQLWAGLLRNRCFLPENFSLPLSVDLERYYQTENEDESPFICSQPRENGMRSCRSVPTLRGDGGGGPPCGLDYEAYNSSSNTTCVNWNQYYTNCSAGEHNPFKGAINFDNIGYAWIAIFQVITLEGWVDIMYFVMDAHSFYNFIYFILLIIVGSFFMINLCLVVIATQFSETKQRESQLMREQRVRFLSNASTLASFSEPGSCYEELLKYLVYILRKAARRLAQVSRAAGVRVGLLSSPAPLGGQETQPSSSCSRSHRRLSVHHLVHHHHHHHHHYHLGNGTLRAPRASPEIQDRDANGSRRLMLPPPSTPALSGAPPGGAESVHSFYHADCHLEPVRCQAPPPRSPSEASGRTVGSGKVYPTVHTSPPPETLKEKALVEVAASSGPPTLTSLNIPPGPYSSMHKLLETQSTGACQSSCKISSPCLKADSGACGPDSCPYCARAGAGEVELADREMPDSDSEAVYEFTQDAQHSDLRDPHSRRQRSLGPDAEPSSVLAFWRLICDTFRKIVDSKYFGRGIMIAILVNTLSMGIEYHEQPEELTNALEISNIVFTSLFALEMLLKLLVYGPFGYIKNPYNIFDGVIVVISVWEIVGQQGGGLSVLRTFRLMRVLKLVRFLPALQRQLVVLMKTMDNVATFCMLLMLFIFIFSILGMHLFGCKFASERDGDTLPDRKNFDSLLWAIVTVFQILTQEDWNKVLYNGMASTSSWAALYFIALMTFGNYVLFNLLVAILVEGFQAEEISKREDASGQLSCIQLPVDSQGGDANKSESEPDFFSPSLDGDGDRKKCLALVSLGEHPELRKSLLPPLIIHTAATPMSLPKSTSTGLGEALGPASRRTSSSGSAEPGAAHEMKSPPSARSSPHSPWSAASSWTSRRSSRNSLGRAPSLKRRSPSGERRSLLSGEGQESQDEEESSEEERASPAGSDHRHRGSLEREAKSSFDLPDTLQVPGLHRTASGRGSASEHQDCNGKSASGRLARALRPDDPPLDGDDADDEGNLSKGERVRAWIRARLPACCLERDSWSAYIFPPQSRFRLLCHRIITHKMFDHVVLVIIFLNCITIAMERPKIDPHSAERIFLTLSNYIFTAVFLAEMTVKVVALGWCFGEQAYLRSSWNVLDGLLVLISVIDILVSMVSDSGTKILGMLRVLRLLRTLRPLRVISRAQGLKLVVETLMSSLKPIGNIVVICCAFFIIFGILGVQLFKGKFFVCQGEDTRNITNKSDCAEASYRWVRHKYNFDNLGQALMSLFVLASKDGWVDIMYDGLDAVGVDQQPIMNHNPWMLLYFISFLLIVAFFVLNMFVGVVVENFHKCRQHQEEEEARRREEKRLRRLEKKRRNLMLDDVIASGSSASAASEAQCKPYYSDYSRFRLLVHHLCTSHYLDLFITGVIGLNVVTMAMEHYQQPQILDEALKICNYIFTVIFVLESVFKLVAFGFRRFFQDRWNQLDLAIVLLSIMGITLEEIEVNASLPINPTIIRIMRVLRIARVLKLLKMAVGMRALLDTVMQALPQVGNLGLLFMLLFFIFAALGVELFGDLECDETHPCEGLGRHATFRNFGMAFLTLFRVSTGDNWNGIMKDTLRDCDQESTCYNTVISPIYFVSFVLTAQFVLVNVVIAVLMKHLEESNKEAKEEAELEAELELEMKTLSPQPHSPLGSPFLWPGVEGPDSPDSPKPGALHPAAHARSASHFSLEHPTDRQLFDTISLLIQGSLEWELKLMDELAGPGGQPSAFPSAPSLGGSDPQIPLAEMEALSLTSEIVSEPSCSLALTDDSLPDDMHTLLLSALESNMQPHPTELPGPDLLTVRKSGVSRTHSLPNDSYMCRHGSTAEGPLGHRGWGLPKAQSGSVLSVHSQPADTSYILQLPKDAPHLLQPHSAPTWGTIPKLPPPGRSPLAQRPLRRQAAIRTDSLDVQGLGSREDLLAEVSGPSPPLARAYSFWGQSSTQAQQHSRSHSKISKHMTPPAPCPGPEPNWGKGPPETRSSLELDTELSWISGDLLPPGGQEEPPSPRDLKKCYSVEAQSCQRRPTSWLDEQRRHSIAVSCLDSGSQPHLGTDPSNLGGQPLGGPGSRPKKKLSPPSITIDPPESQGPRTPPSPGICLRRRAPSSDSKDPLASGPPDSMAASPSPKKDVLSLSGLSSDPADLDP
How it was run: (§1)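 CaV channels in transfected HEK293T cells, whole-cell. Pipette (mM): 120 CsMeSO3, 2 Mg-ATP, 11 EGTA, 10 HEPES, pH 7.4. Bath (mM): 138 NaCl, 5.6 KCl, 2.6 CaCl2, 20 TEA-Cl, 5 glucose, 5 HEPES, pH 7.4. 0.1% DMSO bath applied before 10 μM test compound. Inhibition ratios compared by unpaired t-test, n = 5.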

hERG = hERG (Homo sapiens, UniProt Q12809); assay: whole-cell patch-clamp, off-target channel, 10 μM compound
How it was run: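 hERG, transiently transfected HEK293T cells, whole-cell recording 16–24 h after seeding. Bath containing 0.1% DMSO applied first, then 10 μM test compound. Inhibition ratio from DMSO compared with that from compound by unpaired t-test, n = 5.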

ASIC1a = ASIC1a (Rattus norvegicus, UniProt P55926); assay: whole-cell patch-clamp, off-target channel, 10 μM compound; settings: vs 0.1% DMSO
Chain of ASIC1a (P55926 whole entry): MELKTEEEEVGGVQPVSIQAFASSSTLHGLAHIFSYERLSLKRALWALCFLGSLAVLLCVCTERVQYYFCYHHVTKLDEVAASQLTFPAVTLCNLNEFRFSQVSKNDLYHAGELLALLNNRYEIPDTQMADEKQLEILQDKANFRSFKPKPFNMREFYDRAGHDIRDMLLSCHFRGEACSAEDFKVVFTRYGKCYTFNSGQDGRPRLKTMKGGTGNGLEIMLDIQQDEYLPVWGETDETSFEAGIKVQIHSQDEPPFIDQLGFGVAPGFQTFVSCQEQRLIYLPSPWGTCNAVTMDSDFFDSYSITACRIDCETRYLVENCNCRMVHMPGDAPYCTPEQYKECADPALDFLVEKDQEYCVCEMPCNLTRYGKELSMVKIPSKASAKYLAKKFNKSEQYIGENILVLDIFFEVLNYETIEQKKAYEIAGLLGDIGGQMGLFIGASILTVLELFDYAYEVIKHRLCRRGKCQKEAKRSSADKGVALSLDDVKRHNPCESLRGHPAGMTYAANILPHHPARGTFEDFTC
How it was run: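 ASIC channels in transfected HEK293T cells, whole-cell. Pipette (mM): 140 CsF, 11 EGTA, 1 CaCl2, 2 TEA-Cl, 4 MgCl2, 10 HEPES, pH 7.3. NaCl-based bath with 20 mM HEPES (pH 7.4) or 20 mM MES (pH 5.5). 0.1% DMSO bath applied before 10 μM test compound. Inhibition ratios compared by unpaired t-test, n = 5.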

CaV1.2 = CaV1.2 (Mus musculus, UniProt Q01815); assay: whole-cell patch-clamp, off-target channel, 10 μM compound; settings: for sensitivity of channel to compound: vs 0.1% DMSO
Chain of CaV1.2 (Q01815 whole entry): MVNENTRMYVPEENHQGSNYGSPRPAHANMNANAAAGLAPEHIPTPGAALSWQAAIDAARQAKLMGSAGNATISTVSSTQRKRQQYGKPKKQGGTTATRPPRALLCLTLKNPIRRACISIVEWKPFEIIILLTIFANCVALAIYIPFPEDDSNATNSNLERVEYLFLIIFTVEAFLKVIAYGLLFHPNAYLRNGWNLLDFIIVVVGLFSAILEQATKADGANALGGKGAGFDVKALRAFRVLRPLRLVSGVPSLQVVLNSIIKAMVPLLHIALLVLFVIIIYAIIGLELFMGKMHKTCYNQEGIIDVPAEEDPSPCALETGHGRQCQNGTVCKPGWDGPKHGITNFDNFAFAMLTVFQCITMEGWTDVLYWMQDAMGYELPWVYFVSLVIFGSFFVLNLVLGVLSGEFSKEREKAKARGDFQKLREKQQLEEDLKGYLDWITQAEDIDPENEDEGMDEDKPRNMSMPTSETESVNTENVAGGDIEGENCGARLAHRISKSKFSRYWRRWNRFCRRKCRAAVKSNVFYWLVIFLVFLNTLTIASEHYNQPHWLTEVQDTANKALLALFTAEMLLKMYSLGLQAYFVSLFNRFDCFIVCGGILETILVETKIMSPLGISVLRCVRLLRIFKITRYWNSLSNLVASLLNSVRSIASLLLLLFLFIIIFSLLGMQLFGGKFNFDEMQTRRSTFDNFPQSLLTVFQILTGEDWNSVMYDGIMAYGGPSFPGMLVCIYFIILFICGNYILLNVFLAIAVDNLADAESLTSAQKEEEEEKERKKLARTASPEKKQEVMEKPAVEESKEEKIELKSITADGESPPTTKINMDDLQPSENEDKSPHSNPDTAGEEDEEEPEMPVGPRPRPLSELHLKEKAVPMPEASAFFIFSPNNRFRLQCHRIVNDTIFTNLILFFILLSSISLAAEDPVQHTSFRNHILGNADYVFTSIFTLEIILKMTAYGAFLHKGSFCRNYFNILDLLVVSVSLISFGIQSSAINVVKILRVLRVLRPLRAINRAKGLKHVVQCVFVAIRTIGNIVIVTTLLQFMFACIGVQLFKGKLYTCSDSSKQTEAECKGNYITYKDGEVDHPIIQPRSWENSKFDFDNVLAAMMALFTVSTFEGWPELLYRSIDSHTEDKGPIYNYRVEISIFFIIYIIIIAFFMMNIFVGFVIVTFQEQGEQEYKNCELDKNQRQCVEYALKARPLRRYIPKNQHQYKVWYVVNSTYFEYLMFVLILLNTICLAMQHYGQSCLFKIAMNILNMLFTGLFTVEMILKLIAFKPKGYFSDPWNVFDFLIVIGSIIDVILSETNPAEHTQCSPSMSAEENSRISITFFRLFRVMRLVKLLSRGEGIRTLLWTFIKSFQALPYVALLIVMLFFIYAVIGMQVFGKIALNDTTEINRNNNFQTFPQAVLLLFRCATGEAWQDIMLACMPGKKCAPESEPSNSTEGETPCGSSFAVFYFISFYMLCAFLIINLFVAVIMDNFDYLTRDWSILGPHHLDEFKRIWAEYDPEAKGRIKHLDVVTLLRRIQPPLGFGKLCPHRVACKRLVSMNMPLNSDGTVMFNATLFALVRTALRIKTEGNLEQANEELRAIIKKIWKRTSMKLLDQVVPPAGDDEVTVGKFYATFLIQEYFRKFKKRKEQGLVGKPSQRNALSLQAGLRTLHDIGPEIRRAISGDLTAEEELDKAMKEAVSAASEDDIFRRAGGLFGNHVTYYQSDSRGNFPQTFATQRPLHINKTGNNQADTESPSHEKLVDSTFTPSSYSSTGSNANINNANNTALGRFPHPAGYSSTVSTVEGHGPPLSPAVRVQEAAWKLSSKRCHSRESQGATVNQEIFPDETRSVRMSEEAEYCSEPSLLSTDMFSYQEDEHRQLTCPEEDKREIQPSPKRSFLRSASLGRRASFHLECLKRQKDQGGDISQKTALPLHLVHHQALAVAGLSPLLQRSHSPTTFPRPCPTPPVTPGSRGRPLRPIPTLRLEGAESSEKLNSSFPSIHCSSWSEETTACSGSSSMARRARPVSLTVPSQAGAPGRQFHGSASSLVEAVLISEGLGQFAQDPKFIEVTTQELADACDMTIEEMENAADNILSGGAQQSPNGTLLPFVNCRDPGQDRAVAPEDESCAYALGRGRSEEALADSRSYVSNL
How it was run: as §1

KV3.1 = biological target: T3, KV3.1 (Mus musculus, UniProt P15388); assay: whole-cell patch-clamp, off-target channel, 10 μM compound; settings: for sensitivity of channel to compound: vs 0.1% DMSO
T3 sequence (P15388 1-585 isoform P15388-3): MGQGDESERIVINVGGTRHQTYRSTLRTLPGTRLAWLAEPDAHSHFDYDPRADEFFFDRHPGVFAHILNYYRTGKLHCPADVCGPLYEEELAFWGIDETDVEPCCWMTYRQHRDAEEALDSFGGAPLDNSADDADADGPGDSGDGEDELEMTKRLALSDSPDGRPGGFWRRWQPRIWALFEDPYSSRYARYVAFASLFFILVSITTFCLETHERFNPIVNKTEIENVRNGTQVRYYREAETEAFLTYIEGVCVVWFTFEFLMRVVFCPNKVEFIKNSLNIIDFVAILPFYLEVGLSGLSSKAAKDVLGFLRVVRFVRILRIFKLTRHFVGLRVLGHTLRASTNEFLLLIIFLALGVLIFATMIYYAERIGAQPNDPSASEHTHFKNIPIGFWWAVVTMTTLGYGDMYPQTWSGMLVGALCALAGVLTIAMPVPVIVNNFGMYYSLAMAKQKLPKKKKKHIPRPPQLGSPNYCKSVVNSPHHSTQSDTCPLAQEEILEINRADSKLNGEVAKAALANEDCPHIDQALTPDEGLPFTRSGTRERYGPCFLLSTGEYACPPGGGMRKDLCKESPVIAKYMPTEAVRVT
How it was run: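 KV channels in transiently transfected HEK293T cells, whole-cell. Pipette (mM): 140 KCl, 2.5 MgCl2, 11 EGTA, 10 HEPES, pH 7.4. Bath (mM): 145 NaCl, 2.8 KCl, 2 CaCl2, 1 MgCl2, 10 glucose, 10 HEPES, pH 7.4. 0.1% DMSO bath applied, then 10 μM test compound. DMSO vs compound inhibition ratio compared by unpaired t-test, n = 5.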

Kir2.1 = Kir2.1 (Homo sapiens, UniProt P63252); assay: whole-cell patch-clamp, off-target channel, 10 μM compound; settings: vs 0.1% DMSO
[2] = EC50s, enhancing acid-evoked Otop1 currents, summary statement
[3] = apparent EC50, potentiation of mOtop1 currents, pH 5.5, on-current analysis, n = 5

SMILES | sensitivity of channel to compound (HV1) | direct activation of the Otop1 channel [1] | effect on mOtop1 activity at alkaline or neutral pH ([1]; 10 μM, alkaline and neutral pH) | effect on pH 4.5-6.0 acid-activated mOtop1 currents ([1]; 10 μM, compared to the pH 3.5 group, Fig 1E) | effect on pH 3.5-activated mOtop1 currents ([1]; 10 μM) | effect on pH 5.5-activated mOtop1 currents ([1]; 10 μM, pH 5.5) | EC50 ([1]; EC50, potentiation of mOtop1 currents, pH 6.0, on-current analysis, n = 5) [µM] | EC50 [1, 2] [µM] | EC50 [1, 3] [µM] | inhibition ratio (CaV3.1) [%] | inhibition ratio (hERG) [%] | sensitivity of channel to compound (ASIC1a) | sensitivity of channel to compound (CaV1.2) | inhibition ratio (KV3.1) [%] | sensitivity of channel to compound (Kir2.1) | sensitivity of channel to compound (KV3.1) | sensitivity of channel to compound (CaV3.1; vs 0.1% DMSO) | inhibition ratio (CaV1.2) [%]
Cc1ccc(C(=O)Nc2ccc3ccccc3c2)o1 [MFaN, 5-methyl-N-2-naphthyl-2-furamide] | completely resistant | without directly activating | did not affect | potently potentiated | no detectable effect | robust potentiation effects; also recorded: potent potentiation effects | 8.9 ± 4.7 | ~10 | 10.3 ± 2.6 | 11.7 | 13.7 | completely resistant | completely resistant | 15.2 | completely resistant | – | – | –
Cc1cc(NC(=O)c2ccc(Br)o2)ccc1NC(=O)c1ccco1 [B2FAMP, 5-Bromo-N-[4-(2-furoylamino)-3-methylphenyl]-2-furamide] | completely resistant | without directly activating | – | – | did not potentiate | robust potentiation effects; also recorded: markedly potentiated; also recorded: potent potentiation effects | – | ~10 | 12.2 ± 3.4 | – | – | – | completely resistant | – | – | completely resistant | – | –
CC(C)c1noc2ncc(C(=O)c3ccccc3O)cc12 [HIMOP, (2-hydroxyphenyl)-(3-propan-2-yl-5-isoxazolo[5,4-b]pyridinyl)methanone] | completely resistant | without directly activating | – | – | did not potentiate | robust potentiation effects; also recorded: markedly potentiated; also recorded: potent potentiation effects | – | ~10 | 16.8 ± 6.5 | – | 8.5 | completely resistant | – | – | completely resistant | completely resistant | completely resistant | 15.6
